Experimental data reported in ChEMBL document CHEMBL1132985, “Design and SAR of novel potassium channel openers targeted for urge urinary incontinence. 2. Selective and potent benzylamino cyclobutenediones” (J Med Chem, 2000).

Columns and labels:
Format in all cases: functional
Rattus norvegicus [1] = species on record: Rattus norvegicus; assay: In vitro inhibitory concentration that relaxed KCL induced contraction in rat detrusor strip by 50%
Rattus norvegicus [2] = assay: Compound was evaluated in vivo for the effective dose that cause a 50% reduction in frequency of spontaneous bladder contraction in the rat hypertrophied model after oral administration
Outline: (§1)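 Female Sprague-Dawley rats (190-210 g) given partial proximal urethral ligation (4-0 silk over 1 mm rod) under isoflurane; bladder catheter, cystometry in metabolic cages after overnight saline perfusion (2 mL/h), saline infusion 20 mL/h. Oral dosing in PEG-200 2 h after first cystometry, repeat ~1 h post-dose; % change in contraction frequency from pre-drug; ED50 from dose-response.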

Rattus norvegicus [3] = assay: The percent change in BP was determined after oral administration of a dose of 10 mg/kg in rat hypertrophied model
Rattus norvegicus [4] = assay: The percent change in the frequency of spontaneous bladder contractions after oral administration of a dose of 3 mg/kg in rat hypertrophic bladder model; outline: as §1
Rattus norvegicus [5] = assay: Compound was evaluated in vivo for the effective dose that cause a 20% drop in MAP normotensive rat after oral administration
[6] = Selectivity ratio of MAP ED20/bladder ED50
Outline: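 Ratio of oral MAP ED20 in normotensive rats to oral ED50 for 50% fall in spontaneous bladder contraction frequency in rat hypertrophied unstable-bladder model.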

SMILES	IC50 (Rattus norvegicus [1]) [µM]	other results
CCC(C)(C)/N=c1\c(O)c(O)\c1=N/Cc1ccc(C#N)cc1Cl	0.13	–
Cc1cc(Br)cc(C)c1C/N=c1\c(O)c(O)\c1=N/C(C)(C)C	0.29	–
Cc1cc(Cl)cc(Cl)c1C/N=c1\c(O)c(O)\c1=N/C(C)(C)C	0.22	–
CC(C)(C)/N=c1\c(O)c(O)\c1=N/Cc1c(Cl)cccc1Cl	1.1	–
CCc1cc(C#N)ccc1C/N=c1\c(O)c(O)\c1=N/[C@H](C)C(C)(C)C	2	–
CC(/N=c1\c(O)c(O)\c1=N/Cc1ccc(Cl)cc1Cl)C(C)(C)C (stereo not drawn)	0.34	–
CC(C)(C)/N=c1\c(O)c(O)\c1=N/Cc1ccc(C#N)cc1Cl	0.14	ED50 (Rattus norvegicus [2]): 3 mg/kg
CCc1cc(C#N)ccc1C/N=c1\c(O)c(O)\c1=N/C(C)(C)C	0.24	–
CCC(C)(C)/N=c1\c(O)c(O)\c1=N/Cc1c(C)cc(Br)cc1C	1.2	–
CCC(C)(C)/N=c1\c(O)c(O)\c1=N/Cc1ccc(F)c(F)c1	1.6	–
CCC(C)(C)/N=c1\c(O)c(O)\c1=N/Cc1ccc(SC)cc1	5.6	–
CC(C)(C)/N=c1\c(O)c(O)\c1=N/Cc1cc(F)ccc1F	3.9	–
CCC(C)(C)/N=c1\c(O)c(O)\c1=N/Cc1c(C)cc(C)cc1Cl	0.2	–
CCC(C)(C)/N=c1\c(O)c(O)\c1=N/Cc1ccc(F)cc1F	0.22	–
CCC(C)(C)/N=c1\c(O)c(O)\c1=N/Cc1ccc(F)cc1Cl	1.5	–
Cc1cc(C#N)cc(Cl)c1C/N=c1\c(O)c(O)\c1=N/C(C)C(C)(C)C (stereo not drawn)	1.9	–
N#Cc1ccc(CNc2c(NCc3ccc(C#N)cc3)c(=O)c2=O)cc1	> 30	–
CCC(C)(C)/N=c1\c(O)c(O)\c1=N/Cc1cc(F)cc(F)c1	0.75	–
CCc1cc(C/N=c2\c(O)c(O)\c2=N/C(C)(C)C)ccc1C#N	6.1	–
CC(C)(C)/N=c1\c(O)c(O)\c1=N/Cc1ccccc1	3.4	–
CCCC/N=c1\c(O)c(O)\c1=N/Cc1ccc(C#N)cc1	> 30	–
CC(/N=c1\c(O)c(O)\c1=N/CCc1ccc(C#N)cc1)C(C)(C)C (stereo not drawn)	> 30	–
CCC/N=c1\c(O)c(O)\c1=N/Cc1ccc(C#N)cc1	21.9	–
CCc1cc(C#N)ccc1C/N=c1\c(O)c(O)\c1=N/C(C)(C)CC	0.11	–
CC(C)(C)/N=c1\c(O)c(O)\c1=N/Cc1ccccc1F	2.1	–
CC(C)(C)/N=c1\c(O)c(O)\c1=N/Cc1ccc(Cl)cc1	1.7	–

SMILES	IC50 (Rattus norvegicus [1]) [µM]	other results
CCC(C)(C)/N=c1\c(O)c(O)\c1=N/Cc1c(Cl)cccc1Cl	0.28	–
CCC(C)(C)/N=c1\c(O)c(O)\c1=N/Cc1c(C)cccc1Cl	4.4	–
CC(C)(C)/N=c1\c(O)c(O)\c1=N/CCc1ccc(C#N)cc1	> 30	–
CC(C)C/N=c1\c(O)c(O)\c1=N/Cc1ccc(C#N)cc1	10.2	–
CCCC(=O)N(Cc1ccc(C#N)cc1)c1c(NC(C)C(C)(C)C)c(=O)c1=O (stereo not drawn)	12.2	ED50 (Rattus norvegicus [2]): 8 mg/kg
CCC(C)(C)/N=c1\c(O)c(O)\c1=N/Cc1ccc(C)cc1C	0.53	–
CCC(C)(C)/N=c1\c(O)c(O)\c1=N/Cc1cc(C)cc(C)c1	> 30	–
CC(C)(C)/N=c1\c(O)c(O)\c1=N/Cc1c(F)cccc1F	7.5	–
N#Cc1ccc(CNc2c(NC3CCCC3)c(=O)c2=O)cc1	9.4	–
CCC(C)(C)/N=c1\c(O)c(O)\c1=N/Cc1c(C)cccc1C	0.83	–
CC(C)(C)/N=c1\c(O)c(O)\c1=N/Cc1ccncc1	3	–
CC(C)(C)/N=c1\c(O)c(O)\c1=N/Cc1ccc(F)cc1Cl	1.4	–
CC(C)(C)/N=c1\c(O)c(O)\c1=N/Cc1cccnc1	2.6	–
CC(C)(C)/N=c1\c(O)c(O)\c1=N/Cc1ccc(F)cc1	1.5	–
CC(C)(C)/N=c1\c(O)c(O)\c1=N/Cc1ccccn1	11.5	–
CCC(C)(C)/N=c1\c(O)c(O)\c1=N/Cc1ccc(Cl)cc1Cl	0.21	–
C[C@@H](/N=c1\c(O)c(O)\c1=N/Cc1ccc(C#N)cc1)C(C)(C)C	0.27	Change (Rattus norvegicus [3]): 7%; Change (Rattus norvegicus [4]): -69%
CCc1cc(C#N)ccc1Nc1c(N[C@H](C)C(C)(C)C)c(=O)c1=O	–	ED50 (Rattus norvegicus [2]): 0.13 mg/kg; ED20 (Rattus norvegicus [5]): 2.3 mg/kg; Ratio [6]: 17.7
CCC(C)(C)Nc1c(NCc2c(C)cc(Cl)cc2Cl)c(=O)c1=O	0.1	Change (Rattus norvegicus [3]): -7%; ED50 (Rattus norvegicus [2]): 0.6 mg/kg; ED20 (Rattus norvegicus [5]): 100 mg/kg; Change (Rattus norvegicus [4]): -82%; Ratio [6]: 166
CC[C@@H](C)/N=c1\c(O)c(O)\c1=N/Cc1ccc(C#N)cc1	4	–
CC[C@H](C)/N=c1\c(O)c(O)\c1=N/Cc1ccc(C#N)cc1	2.2	–
Cc1cc(Cl)cc(Cl)c1C/N=c1\c(O)c(O)\c1=N/C(C)C(C)(C)C (stereo not drawn)	9.8	–
N#Cc1ccc(CNc2c(N)c(=O)c2=O)cc1	> 30	–
CC(C)(CO)/N=c1\c(O)c(O)\c1=N/Cc1ccc(C#N)cc1	21.3	–
CC(/N=c1\c(O)c(O)\c1=N/Cc1ccc(C#N)cc1Cl)C(C)(C)C (stereo not drawn)	0.18	–
CCC(C)(C)/N=c1\c(O)c(O)\c1=N/Cc1ccc(C#N)cc1	1.1	–

SMILES	IC50 (Rattus norvegicus [1]) [µM]	other results
CC(C)(C)/N=c1\c(O)c(O)\c1=N/Cc1ccc(Cl)cc1Cl	1.3	–
CCC(C)(C)/N=c1\c(O)c(O)\c1=N/Cc1c(C)cc(C#N)cc1Cl	0.16	–
CC(C)(C)/N=c1\c(O)c(O)\c1=N/Cc1ccc(C#N)cc1	0.27	ED50 (Rattus norvegicus [2]): 3 mg/kg; Change (Rattus norvegicus [4]): -52%
CCC(C)(C)/N=c1\c(O)c(O)\c1=N/Cc1ccc(C)c(C)c1	> 30	–
CCC(CC)/N=c1\c(O)c(O)\c1=N/Cc1ccc(C#N)cc1	1.3	–
CCC(C)(C)/N=c1\c(O)c(O)\c1=N/Cc1ccc(F)cc1	0.36	–
CCC(C)(C)/N=c1\c(O)c(O)\c1=N/Cc1ccc(F)c(Cl)c1	0.87	–
CC(C)(C)/N=c1\c(O)c(O)\c1=N/Cc1ccc(F)cc1F	2.1	–
CC(/N=c1\c(O)c(O)\c1=N/[C@H](C)C(C)(C)C)c1ccc(C#N)cc1 (stereo partly drawn)	6.5	–
CC(/N=c1/c(NC(=O)c2ccc(C#N)cc2)c(O)c1=O)C(C)(C)C (stereo not drawn)	11.5	–
CN(C)c1c(NCc2ccc(C#N)cc2)c(=O)c1=O	> 30	–
CC(C)(C)/N=c1\c(O)c(O)\c1=N/Cc1ccc(C#N)c(Cl)c1	1.1	–
CCc1cc(Br)ccc1C/N=c1\c(O)c(O)\c1=N/C(C)(C)C	0.27	–
N#Cc1ccc(CNc2c(NCC(F)(F)C(F)(F)F)c(=O)c2=O)cc1	14.4	–
CN(c1c(NCc2ccc(C#N)cc2)c(=O)c1=O)C(C)(C)C	18.3	–
CCCC(=O)N(Cc1c(C)cc(Cl)cc1Cl)c1c(NC(C)(C)CC)c(=O)c1=O	–	ED50 (Rattus norvegicus [2]): 3.9 mg/kg
COc1ccc(C/N=c2\c(O)c(O)\c2=N/C(C)(C)C)cc1	4.8	–
CCC(C)(C)/N=c1\c(O)c(O)\c1=N/Cc1c(C)cc(C)cc1C	0.31	–
CC(C)/N=c1\c(O)c(O)\c1=N/Cc1ccc(C#N)cc1	14	–
CCC(C)(C)/N=c1\c(O)c(O)\c1=N/Cc1ccc(C#N)c(Cl)c1	0.26	–
C/N=c1\c(O)c(O)\c1=N/Cc1ccc(C#N)cc1	> 30	–
CC(C)(C)/N=c1\c(O)c(O)\c1=N/Cc1cccc(F)c1	2.4	–
Cc1ccc(C/N=c2\c(O)c(O)\c2=N/C(C)(C)C)c(C)c1	0.63	–
CC1(C)Oc2ccc(OC(F)(F)F)cc2[C@@H](N2Cc3ccccc3C2=O)[C@@H]1O [CELIKALIM]	–	ED50 (Rattus norvegicus [2]): 0.3 mg/kg; ED20 (Rattus norvegicus [5]): 0.2 mg/kg; Ratio [6]: 0.7
C[C@](O)(C(=O)Nc1ccc(C(=O)c2ccccc2)cc1)C(F)(F)F [ZD-6169]	–	ED50 (Rattus norvegicus [2]): 2.4 mg/kg; Ratio [6]: 2.9
